pIC50: −log10 of the molar value. Values after ≈ are worked out from the molar mass of the structure shown.

In assay [1] the test system is L5178Y. Nature of the assay: Cytotoxicity against mouse L5178Y cells at 10 ug/ml by MTT assay. It counts as functional.
The target of assay [2] is T1, NUAK family SNF1-like kinase 1 (Homo sapiens, UniProt O60285).
T1 sequence (O60285 whole entry): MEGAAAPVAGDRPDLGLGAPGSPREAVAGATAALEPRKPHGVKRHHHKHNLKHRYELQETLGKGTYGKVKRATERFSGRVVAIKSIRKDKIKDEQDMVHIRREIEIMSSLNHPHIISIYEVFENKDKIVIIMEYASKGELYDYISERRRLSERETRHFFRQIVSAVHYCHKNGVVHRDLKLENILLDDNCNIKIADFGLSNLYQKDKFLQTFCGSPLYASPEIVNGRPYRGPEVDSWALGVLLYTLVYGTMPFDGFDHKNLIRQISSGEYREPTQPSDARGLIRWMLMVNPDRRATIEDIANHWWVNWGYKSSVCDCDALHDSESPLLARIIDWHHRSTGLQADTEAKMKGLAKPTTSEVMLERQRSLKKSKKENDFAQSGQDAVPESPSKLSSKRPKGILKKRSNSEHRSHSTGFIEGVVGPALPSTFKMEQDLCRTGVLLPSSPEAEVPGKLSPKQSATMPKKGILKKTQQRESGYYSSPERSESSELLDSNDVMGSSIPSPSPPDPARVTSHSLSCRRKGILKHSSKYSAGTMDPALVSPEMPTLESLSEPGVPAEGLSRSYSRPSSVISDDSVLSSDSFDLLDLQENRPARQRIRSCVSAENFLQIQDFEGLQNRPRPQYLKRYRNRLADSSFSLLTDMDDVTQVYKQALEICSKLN
The experiment in a line: Inhibition of recombinant ARK5.

For assay [3], the target named is T2, Receptor-type tyrosine-protein kinase FLT3 (Homo sapiens, UniProt P36888).
T2 sequence (P36888 whole entry): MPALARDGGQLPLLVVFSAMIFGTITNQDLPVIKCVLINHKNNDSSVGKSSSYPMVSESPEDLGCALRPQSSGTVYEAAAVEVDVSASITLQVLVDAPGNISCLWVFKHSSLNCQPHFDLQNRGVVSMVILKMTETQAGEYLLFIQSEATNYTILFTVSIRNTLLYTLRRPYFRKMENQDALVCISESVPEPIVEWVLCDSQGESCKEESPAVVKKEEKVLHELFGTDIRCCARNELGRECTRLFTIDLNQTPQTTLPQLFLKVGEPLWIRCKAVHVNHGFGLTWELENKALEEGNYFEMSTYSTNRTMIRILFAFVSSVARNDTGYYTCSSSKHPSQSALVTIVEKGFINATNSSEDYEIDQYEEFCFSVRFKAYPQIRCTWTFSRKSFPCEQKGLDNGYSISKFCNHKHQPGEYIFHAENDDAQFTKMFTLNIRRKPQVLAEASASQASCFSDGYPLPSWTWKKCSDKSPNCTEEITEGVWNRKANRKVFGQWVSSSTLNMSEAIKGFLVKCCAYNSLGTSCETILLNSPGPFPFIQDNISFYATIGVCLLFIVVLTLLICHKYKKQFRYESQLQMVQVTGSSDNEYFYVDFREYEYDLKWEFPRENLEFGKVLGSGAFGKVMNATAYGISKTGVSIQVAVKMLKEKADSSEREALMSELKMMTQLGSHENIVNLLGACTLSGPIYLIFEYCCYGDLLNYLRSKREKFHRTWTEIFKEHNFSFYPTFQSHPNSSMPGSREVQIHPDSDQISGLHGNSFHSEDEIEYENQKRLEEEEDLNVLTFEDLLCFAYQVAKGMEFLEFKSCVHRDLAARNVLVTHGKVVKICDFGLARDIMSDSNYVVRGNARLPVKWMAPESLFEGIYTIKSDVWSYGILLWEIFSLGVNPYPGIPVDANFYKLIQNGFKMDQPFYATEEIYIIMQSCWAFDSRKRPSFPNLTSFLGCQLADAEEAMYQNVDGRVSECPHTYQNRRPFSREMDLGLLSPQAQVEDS
The experiment in a line: Inhibition of recombinant FLT3. In short, it runs like this:
(§1)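 Purified recombinant kinase, 50 µL reaction. 1 µM [γ-33P]-ATP with substrate; compound added in 10% DMSO. Tested over several concentrations; IC50 in g/mL.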

The target in assay [4] is Cyclin-dependent kinase 4/cyclin D1 (Homo sapiens, UniProt P11802). Nature of the assay: (§2) Inhibition of recombinant CDK4/CycD1. In short, it runs like this: as §1
Chain of Cyclin-dependent kinase 4/cyclin D1 (Homo sapiens, UniProt P11802) (P11802 whole entry): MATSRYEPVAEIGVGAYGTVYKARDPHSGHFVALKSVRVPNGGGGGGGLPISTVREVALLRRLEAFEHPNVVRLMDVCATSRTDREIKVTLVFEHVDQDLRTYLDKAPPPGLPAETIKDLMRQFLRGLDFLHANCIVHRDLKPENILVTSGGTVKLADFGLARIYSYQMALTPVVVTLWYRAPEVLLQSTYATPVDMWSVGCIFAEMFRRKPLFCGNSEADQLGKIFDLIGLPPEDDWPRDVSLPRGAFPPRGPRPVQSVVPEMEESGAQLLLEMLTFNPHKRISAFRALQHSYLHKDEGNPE
Chain of Cyclin-dependent kinase 4/cyclin D1 (Homo sapiens, UniProt P11802) (P24385 whole entry, further chain): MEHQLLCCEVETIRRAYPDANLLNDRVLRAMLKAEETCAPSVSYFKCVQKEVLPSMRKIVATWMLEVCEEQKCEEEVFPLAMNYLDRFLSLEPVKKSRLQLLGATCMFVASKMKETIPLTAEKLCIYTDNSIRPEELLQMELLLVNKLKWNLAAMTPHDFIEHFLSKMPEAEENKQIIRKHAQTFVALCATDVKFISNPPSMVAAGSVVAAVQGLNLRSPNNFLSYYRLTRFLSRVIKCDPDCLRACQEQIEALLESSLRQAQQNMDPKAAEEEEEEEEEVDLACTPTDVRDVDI
Assay [5] deals with L5178Y. The experiment in a line: Cytotoxicity against mouse L5178Y cells by MTT assay. It counts as functional, cell-based. In short, it runs like this: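 Mouse L5178Y lymphoma cells; MTT microculture tetrazolium read-out, relative to untreated controls. Vehicle controls with 0.1% EGMME/DMSO. Triplicate wells, experiment repeated three times.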
In assay [6] the target is Serine/threonine-protein kinase PLK1 (Homo sapiens, UniProt P53350). The experiment in a line: Inhibition of recombinant PLK1. In short, it runs like this:
as §1

Assay [7] has as its target Focal adhesion kinase 1 (Homo sapiens, UniProt Q05397). The experiment in a line: Inhibition of recombinant FAK. In short, it runs like this: as §1
The target of assay [8] is Platelet-derived growth factor receptor beta (Homo sapiens, UniProt P09619). The experiment in a line: Inhibition of recombinant PDGFRbeta.
Chain of Platelet-derived growth factor receptor beta (P09619 whole entry): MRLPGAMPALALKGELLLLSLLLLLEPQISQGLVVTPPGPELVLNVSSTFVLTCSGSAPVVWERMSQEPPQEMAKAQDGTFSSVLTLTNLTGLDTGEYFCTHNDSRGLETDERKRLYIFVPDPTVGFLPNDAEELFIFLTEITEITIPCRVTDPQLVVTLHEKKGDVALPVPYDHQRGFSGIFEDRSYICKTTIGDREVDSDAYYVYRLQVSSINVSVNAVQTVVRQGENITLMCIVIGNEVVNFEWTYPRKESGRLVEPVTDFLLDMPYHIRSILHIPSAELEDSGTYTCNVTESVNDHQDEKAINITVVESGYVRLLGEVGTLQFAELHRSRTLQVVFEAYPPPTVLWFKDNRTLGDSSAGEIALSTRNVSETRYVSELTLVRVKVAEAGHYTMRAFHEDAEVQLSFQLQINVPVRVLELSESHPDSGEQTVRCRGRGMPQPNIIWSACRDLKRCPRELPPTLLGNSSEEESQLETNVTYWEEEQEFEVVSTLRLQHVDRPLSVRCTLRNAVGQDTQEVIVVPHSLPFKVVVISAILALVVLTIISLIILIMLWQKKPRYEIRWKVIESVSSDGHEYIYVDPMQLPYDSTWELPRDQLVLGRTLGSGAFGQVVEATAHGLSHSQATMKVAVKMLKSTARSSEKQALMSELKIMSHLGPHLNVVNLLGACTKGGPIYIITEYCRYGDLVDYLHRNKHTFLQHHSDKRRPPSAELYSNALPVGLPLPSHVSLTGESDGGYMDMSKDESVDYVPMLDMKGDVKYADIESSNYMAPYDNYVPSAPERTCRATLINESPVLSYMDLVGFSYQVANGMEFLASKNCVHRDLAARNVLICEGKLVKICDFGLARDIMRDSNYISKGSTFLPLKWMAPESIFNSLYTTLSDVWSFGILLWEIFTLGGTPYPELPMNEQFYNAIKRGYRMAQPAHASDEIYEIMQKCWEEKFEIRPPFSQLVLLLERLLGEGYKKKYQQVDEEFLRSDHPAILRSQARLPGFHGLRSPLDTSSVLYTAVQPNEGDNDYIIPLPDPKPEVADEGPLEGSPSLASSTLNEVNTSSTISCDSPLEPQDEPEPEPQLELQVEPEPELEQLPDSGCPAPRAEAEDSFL
In assay [9] the target is T3, Vascular endothelial growth factor receptor 2 (Homo sapiens, UniProt P35968). Nature of the assay: Inhibition of recombinant VEGFR2. In short, it runs like this:
as §1

Assay [10] concerns the target T4, Insulin-like growth factor 1 receptor (Homo sapiens, UniProt P08069). The experiment in a line: Inhibition of recombinant IGF1R. In short, it runs like this:
as §1

For assay [11], the target named is Cyclin-dependent kinase 4/cyclin D1 (Homo sapiens, UniProt P11802+P24385). The assay is described as §2. In short, it runs like this:
as §1

Assay [12] deals with T4, Insulin-like growth factor 1 receptor. Nature of the assay: Inhibition of recombinant IGF1R phosphorylation transfected in mouse embryonic fibroblast. In short, it runs like this: (§3)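 Mouse embryonic fibroblasts stably transfected with FLT3 or IGF1-R; 90 min pretreatment with 10 µM staurosporine, compound 90 min at 37 °C. Stimulation with FLT3-ligand 5 min (FLT3) or IGF1 3 min (IGF1-R). Lysates captured on antibody-coated plates; autophosphorylation detected with antiphosphotyrosine PY99.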

In assay [13] the target is T2, Receptor-type tyrosine-protein kinase FLT3. The experiment in a line: Inhibition of recombinant FLT3 phosphorylation transfected in mouse embryonic fibroblast. In short, it runs like this:
as §3

For assay [14], the target named is T3, Vascular endothelial growth factor receptor 2. The experiment in a line: Inhibition of recombinant VEGFR2 phosphorylation in human HUE cells. Format: cell-based. In short, it runs like this: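 Human endothelial HUE cells pretreated 90 min with 10 µM staurosporine, compound 90 min at 37 °C, then VEGF165 7 min. Lysates captured on antibody-coated plates; VEGF-R2 autophosphorylation detected with antiphosphotyrosine PY99.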

The target in assay [15] is Aurora kinase B (Homo sapiens, UniProt Q96GD4). Nature of the assay: Inhibition of recombinant Aurora B phosphorylation in human HT29 cells. Format: cell-based, HT-29. In short, it runs like this:
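HT29 cells pretreated 90 min with 10 µM staurosporine, then compound 90 min at 37 °C, then calyculin A 30 min. Lysates captured on antibody-coated plates; phospho-histone H3 detected with anti-P-His H3 as the Aurora B read-out.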

T3 sequence (P35968 whole entry): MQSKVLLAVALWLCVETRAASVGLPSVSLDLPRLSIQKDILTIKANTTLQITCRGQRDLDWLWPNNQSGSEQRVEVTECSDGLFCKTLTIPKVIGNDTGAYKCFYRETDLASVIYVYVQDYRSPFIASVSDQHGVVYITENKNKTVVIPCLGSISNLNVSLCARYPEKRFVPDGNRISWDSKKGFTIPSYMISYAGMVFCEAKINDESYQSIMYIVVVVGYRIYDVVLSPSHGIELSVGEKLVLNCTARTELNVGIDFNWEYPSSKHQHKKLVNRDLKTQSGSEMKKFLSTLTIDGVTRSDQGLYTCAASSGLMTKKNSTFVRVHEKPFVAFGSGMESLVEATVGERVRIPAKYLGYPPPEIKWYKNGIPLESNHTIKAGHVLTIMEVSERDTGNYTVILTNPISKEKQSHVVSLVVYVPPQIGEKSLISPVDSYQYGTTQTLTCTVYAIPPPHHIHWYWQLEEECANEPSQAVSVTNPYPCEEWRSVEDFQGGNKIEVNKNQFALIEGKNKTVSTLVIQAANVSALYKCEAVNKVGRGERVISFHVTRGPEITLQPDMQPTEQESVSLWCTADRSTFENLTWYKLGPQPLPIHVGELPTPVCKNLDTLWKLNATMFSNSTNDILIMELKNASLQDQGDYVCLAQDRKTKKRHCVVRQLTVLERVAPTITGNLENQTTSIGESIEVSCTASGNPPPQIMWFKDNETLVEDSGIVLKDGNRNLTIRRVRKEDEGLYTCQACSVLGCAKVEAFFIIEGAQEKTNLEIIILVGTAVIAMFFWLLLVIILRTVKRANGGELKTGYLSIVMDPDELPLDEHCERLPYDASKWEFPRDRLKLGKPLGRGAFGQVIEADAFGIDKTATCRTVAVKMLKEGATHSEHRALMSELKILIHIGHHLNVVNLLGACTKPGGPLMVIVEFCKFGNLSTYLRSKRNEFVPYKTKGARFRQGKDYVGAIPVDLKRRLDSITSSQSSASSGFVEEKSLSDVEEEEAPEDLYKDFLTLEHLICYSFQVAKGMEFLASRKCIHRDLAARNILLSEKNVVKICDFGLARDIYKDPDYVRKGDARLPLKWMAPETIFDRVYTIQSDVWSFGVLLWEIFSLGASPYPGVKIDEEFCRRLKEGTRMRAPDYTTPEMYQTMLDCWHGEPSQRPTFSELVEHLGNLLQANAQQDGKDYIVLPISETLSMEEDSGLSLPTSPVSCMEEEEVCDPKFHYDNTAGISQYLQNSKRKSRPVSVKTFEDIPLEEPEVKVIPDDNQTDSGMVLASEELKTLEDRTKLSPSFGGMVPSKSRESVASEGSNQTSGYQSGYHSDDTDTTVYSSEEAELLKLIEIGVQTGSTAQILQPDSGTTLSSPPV
Chain of Cyclin-dependent kinase 4/cyclin D1 (Homo sapiens, UniProt P11802+P24385) (P11802 whole entry): as the sequence (P11802 whole entry) above
Chain of Cyclin-dependent kinase 4/cyclin D1 (Homo sapiens, UniProt P11802+P24385) (P24385 whole entry): as the sequence (P24385 whole entry, further chain) above
T4 sequence (P08069 31-736 limits assumed): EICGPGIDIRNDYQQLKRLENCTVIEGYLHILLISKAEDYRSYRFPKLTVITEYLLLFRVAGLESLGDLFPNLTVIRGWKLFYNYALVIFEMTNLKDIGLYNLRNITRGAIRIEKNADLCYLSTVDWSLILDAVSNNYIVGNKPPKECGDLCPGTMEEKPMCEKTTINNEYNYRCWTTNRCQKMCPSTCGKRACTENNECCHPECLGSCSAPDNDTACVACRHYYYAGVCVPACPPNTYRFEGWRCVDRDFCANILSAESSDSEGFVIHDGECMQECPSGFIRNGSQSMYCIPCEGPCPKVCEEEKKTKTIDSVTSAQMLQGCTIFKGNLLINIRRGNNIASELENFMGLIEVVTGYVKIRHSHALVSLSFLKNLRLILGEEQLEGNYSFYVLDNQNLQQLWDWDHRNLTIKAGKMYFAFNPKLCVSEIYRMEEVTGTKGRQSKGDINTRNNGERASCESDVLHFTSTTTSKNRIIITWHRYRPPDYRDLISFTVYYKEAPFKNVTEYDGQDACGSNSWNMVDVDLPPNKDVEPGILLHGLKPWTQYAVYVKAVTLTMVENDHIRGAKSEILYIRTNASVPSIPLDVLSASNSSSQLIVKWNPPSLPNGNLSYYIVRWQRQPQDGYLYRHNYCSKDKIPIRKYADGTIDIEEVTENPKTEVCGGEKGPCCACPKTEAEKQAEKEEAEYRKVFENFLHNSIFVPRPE
T4 sequence (P08069 741-1367 limits assumed): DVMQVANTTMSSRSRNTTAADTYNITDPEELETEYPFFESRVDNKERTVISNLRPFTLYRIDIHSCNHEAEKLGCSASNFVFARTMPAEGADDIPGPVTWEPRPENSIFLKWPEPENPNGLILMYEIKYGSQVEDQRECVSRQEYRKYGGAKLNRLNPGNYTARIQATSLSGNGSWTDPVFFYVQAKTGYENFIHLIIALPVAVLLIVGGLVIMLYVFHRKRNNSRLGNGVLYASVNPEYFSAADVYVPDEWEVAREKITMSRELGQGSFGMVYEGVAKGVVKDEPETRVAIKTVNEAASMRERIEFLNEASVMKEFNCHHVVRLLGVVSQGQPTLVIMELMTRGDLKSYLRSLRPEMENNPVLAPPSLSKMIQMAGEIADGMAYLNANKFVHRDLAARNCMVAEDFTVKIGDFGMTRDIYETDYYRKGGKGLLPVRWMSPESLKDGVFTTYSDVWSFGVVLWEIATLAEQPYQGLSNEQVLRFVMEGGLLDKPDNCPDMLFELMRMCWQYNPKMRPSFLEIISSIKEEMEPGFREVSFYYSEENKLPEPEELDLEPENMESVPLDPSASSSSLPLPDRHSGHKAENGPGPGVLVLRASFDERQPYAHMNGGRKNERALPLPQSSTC
Chain of Aurora kinase B (Q96GD4 whole entry): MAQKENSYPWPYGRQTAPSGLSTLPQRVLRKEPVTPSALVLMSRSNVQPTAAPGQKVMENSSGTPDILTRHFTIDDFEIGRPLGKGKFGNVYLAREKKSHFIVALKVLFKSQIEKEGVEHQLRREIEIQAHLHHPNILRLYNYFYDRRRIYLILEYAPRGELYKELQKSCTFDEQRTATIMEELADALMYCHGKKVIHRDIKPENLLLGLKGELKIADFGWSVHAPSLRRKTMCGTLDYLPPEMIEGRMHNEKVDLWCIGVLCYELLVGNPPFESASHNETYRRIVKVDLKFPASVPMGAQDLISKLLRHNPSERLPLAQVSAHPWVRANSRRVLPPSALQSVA

In turn, `Cc1cc(O)c(O)cc1-c1cc(O)cc(O)c1C(=O)O` registered an Activity in [1] of 0.8%. Besides, the IC50 in [2] (read-out: IC50 (converted)) is 9.41 µM; in assay [3] (read-out: IC50 (converted)), 6.52 µM; in assay [6], > 1 ×10⁻⁵ g/ml; in assay [7], > 1 ×10⁻⁵ g/ml; in assay [8] (read-out: IC50 (converted)), 21 µM; in assay [9] (read-out: IC50 (converted)), 13.8 µM. Also, the IC50 in [10] (read-out: IC50 (converted)) is 8.69 µM. The pIC50 in assay [4] is 4.80. Further, in assay [5], it took 6.2 µg/mL (≈ 22.4 µM) to reach a half-maximal effect (EC50).

Turning to `COc1cc(O)c2c(c1)-c1cc(O)c(O)cc1COC2=O` [ALTERLACTONE], the Activity in [1] is on record as 11.8%. For the same compound, the IC50 in [2], in assay [3], in assay [11], in assay [6], in assay [7] and in [8] was > 1 ×10⁻⁵ g/ml in each case. For the same compound, the IC50 in assay [9] and in assay [10] was > 1 ×10⁻⁵ g/ml in each case.

`Cc1cc(O)cc2oc(=O)c3c(O)cc(OS(=O)(=O)O)cc3c12` registered an Activity in assay [1] of 0.9%. Also, the IC50 in [2] was 7.5 ×10⁻⁷ g/ml; in [3], 3.3 ×10⁻⁷ g/ml; in assay [6] (read-out: IC50 (converted)) it was 13 µM; in [7] (read-out: IC50 (converted)), 6.21 µM; in [9], 7 ×10⁻⁷ g/ml; in assay [10] (read-out: IC50 (converted)) it was 14.5 µM. Besides, in [4], the pIC50 was 5.10. This compound also showed an EC50 in assay [5] of 4.5 µg/mL (≈ 13.3 µM).

In turn, `COc1cc(O)c(C(=O)O)c(-c2cc(O)c(O)cc2C)c1` [ALTENUSIN] displayed an Activity in assay [1] of 1.2%. For the same compound, the IC50 is 22.7 µM in assay [2] (read-out: IC50 (converted)); 5.51 µM in assay [3] (read-out: IC50 (converted)); 24.5 µM in assay [6] (read-out: IC50 (converted)); > 1 ×10⁻⁵ g/ml in [7]; 17.2 µM in [9] (read-out: IC50 (converted)); 16.9 µM in assay [10] (read-out: IC50 (converted)). For the same compound, the pIC50 in [4] is 4.81. Besides, in assay [5], the EC50 is 6.8 µg/mL (≈ 23.4 µM).

The compound `Cc1cc(O)cc2oc(=O)c3c(O)cc(O)cc3c12` [ALTERNARIOL] returned an Activity in [1] of 3.7%. In addition, the pIC50 in [12] was 5.41; in assay [13], 5.41; in assay [4] it was 5.03; in assay [14] it was 5.41; in assay [15], 5.41. The IC50 in [2] is 9.5 ×10⁻⁷ g/ml; in assay [3], 4.3 ×10⁻⁷ g/ml; in [6] (read-out: IC50 (converted)), 26.7 µM; in assay [7] (read-out: IC50 (converted)), 9.29 µM; in [8], 8.9 ×10⁻⁷ g/ml; in assay [9], 9.2 ×10⁻⁷ g/ml. Further, the IC50 in assay [10] (read-out: IC50 (converted)) is 13.2 µM. Besides, in [5], the response was half-maximal at 1.7 µg/mL (≈ 6.58 µM) (EC50).

For the compound `COc1cc(O)c2c(c1)C1(OC2=O)C(C)=CC(=O)C1O` (centres undefined) [TALAROFLAVONE], the Activity in assay [1] is on record as 92.9%. Besides, the IC50 in [2], in [3], in assay [11], in assay [6], in [7] and in assay [9] was > 1 ×10⁻⁵ g/ml each time. Further, the IC50 in assay [10] is given as > 1 ×10⁻⁵ g/ml.

The compound `O=C1C[C@H](O)[C@@H]2c3c(ccc(O)c31)-c1ccc(O)c3c1[C@@]2(O)CCC3=O` [ALTERTOXIN I] displayed an Activity in assay [1] of 77.3%. Further, the IC50 is 6.24 µM in [2] (read-out: IC50 (converted)); 6.6 ×10⁻⁷ g/ml in assay [3]; > 1 ×10⁻⁵ g/ml in assay [6]; 20.7 µM in [7] (read-out: IC50 (converted)); 3.97 µM in assay [9] (read-out: IC50 (converted)); 4.82 µM in assay [10] (read-out: IC50 (converted)). The negative logarithm of the IC50 (pIC50) in assay [4] was 4.74.

For `COc1cc(O)c2c(=O)oc3cc(O)cc(C)c3c2c1`, the Activity in assay [1] is recorded as 1.8%. Further, the IC50 was 14.7 µM in assay [2] (read-out: IC50 (converted)); 3.67 µM in [3] (read-out: IC50 (converted)); 30.1 µM in assay [6] (read-out: IC50 (converted)); 32.7 µM in assay [7] (read-out: IC50 (converted)); 4.04 µM in assay [9] (read-out: IC50 (converted)); 6.24 µM in assay [10] (read-out: IC50 (converted)). In [4], the negative logarithm of the IC50 (pIC50) is 5.11. For the same compound, the EC50 in assay [5] worked out at 7.8 µg/mL (≈ 28.6 µM).

Compound `COc1cc(O)c(C(=O)O)c(C2=C(C)C[C@@H](O)C2=O)c1` [ALTERNARIENONIC ACID] had an Activity in assay [1] of 101.2%. The IC50 in assay [2] (read-out: IC50 (converted)) was 14.4 µM; in [3] (read-out: IC50 (converted)) it was 23.7 µM; in [11], > 1 ×10⁻⁵ g/ml; in assay [6], > 1 ×10⁻⁵ g/ml; in [7] it was > 1 ×10⁻⁵ g/ml; in assay [8], > 1 ×10⁻⁵ g/ml. The IC50 was 18.3 µM in [9] (read-out: IC50 (converted)) and 12.9 µM in assay [10] (read-out: IC50 (converted)).

In assay [1], `COc1cc(O)c2c(=O)oc3c(O)c(O)cc(C)c3c2c1` had an Activity of 47.1%. The IC50 was 3.5 ×10⁻⁷ g/ml in assay [2]; 5.3 ×10⁻⁷ g/ml in assay [3]; 19.8 µM in assay [6] (read-out: IC50 (converted)); 17 µM in assay [7] (read-out: IC50 (converted)); 6.24 µM in [8] (read-out: IC50 (converted)); 6.4 ×10⁻⁷ g/ml in [9]. Moreover, the IC50 in assay [10] was determined as 9.1 ×10⁻⁷ g/ml. In addition, in assay [4], the pIC50 is 5.23.
